Experiments:
Type in all cases: functional
SR = assay: Growth inhibition of human SR cells after 48 hrs by sulforhodamine B assay
Outline: (§1)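 Run in the NCI 60-human-tumour-cell-line panel, tested over a 5-log dose range. Dose–response curves gave three values per cell line, each as a log10 molar concentration: GI50 (50% inhibition of net cell growth), TGI (total inhibition of net growth) and LC50 (50% net cell death). The mean graph midpoint is the arithmetic mean over all lines, with insensitive lines entered at the highest concentration tested.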

NCI-H23 = assay: Growth inhibition of human NCI-H23 cells after 48 hrs by sulforhodamine B assay; settings: NCI-H23, 48 h
Outline: (§2)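 NCI 60-human-tumor-cell-line panel, with compounds tested over a 5-log dose range. Values are taken from dose-response curves as log10 molar concentrations: GI50 is 50% net growth inhibition, TGI is total growth inhibition, and LC50 is 50% net cell death.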

SK-MEL-28 = assay: Growth inhibition of human SK-MEL-28 cells after 48 hrs by sulforhodamine B assay; settings: SK-MEL-28, 48 h; outline: as §2
SF-268 [1] = assay: Anticancer activity against human SF268 cells assessed as cell growth at 100 uM after 48 hrs by sulforhodamine B assay; settings: SF-268, 48 h, read-out: Activity
SNB-19 = assay: Growth inhibition of human SNB19 cells after 48 hrs by sulforhodamine B assay; settings: SNB-19, 48 h; outline: as §1
MDA-MB-435 = assay: Growth inhibition of human MDA-MB-435 cells after 48 hrs by sulforhodamine B assay; settings: MDA-MB-435, 48 h; outline: as §2
NCI-H322M = assay: Growth inhibition of human NCI-H322M cells after 48 hrs by sulforhodamine B assay; outline: as §2
DU-145 = assay: Growth inhibition of human DU145 cells after 48 hrs by sulforhodamine B assay; settings: DU-145, 48 h; outline: as §2
MCF7 [2] = assay: Anticancer activity against human MCF7 cells assessed as cell growth at 100 uM after 48 hrs by sulforhodamine B assay; settings: MCF7, 48 h, read-out: Activity
SF-295 = assay: Growth inhibition of human SF295 cells after 48 hrs by sulforhodamine B assay; settings: SF-295, 48 h; outline: as §2
[3] = Growth inhibition of human Hs 578T cells after 48 hrs by sulforhodamine B assay; outline: as §2
[4] = Growth inhibition of human […] cells after 48 hrs by sulforhodamine B assay; outline: as §2
U-251 = assay: Growth inhibition of human U251 cells after 48 hrs by sulforhodamine B assay; settings: U-251, 48 h; outline: as §1
OVCAR-8 = assay: Growth inhibition of human OVCAR8 cells after 48 hrs by sulforhodamine B assay; settings: OVCAR-8, 48 h; outline: as §2
NCI-H460 = assay: Anticancer activity against human NCI-H460 cells assessed as cell growth at 100 uM after 48 hrs by sulforhodamine B assay; settings: NCI-H460, 48 h, read-out: Activity
PC-3 = assay: Growth inhibition of human PC3 cells after 48 hrs by sulforhodamine B assay; settings: PC-3, 48 h; outline: as §2
SK-MEL-2 = assay: Growth inhibition of human SK-MEL-2 cells after 48 hrs by sulforhodamine B assay; settings: SK-MEL-2, 48 h; outline: as §2
LOX IMVI = assay: Growth inhibition of human LOXIMVI cells after 48 hrs by sulforhodamine B assay; outline: as §2
IGROV-1 = assay: Growth inhibition of human IGROV1 cells after 48 hrs by sulforhodamine B assay; settings: IGROV-1, 48 h; outline: as §2
UACC-257 = assay: Growth inhibition of human UACC257 cells after 48 hrs by sulforhodamine B assay; settings: UACC-257, 48 h; outline: as §1
RXF 393 = assay: Growth inhibition of human RXF393 cells after 48 hrs by sulforhodamine B assay; settings: RXF 393, 48 h; outline: as §2
HCT-116 = assay: Growth inhibition of human HCT116 cells after 48 hrs by sulforhodamine B assay; settings: HCT-116, 48 h; outline: as §2
A549 = assay: Growth inhibition of human A549 cells after 48 hrs by sulforhodamine B assay; settings: A549, 48 h; outline: as §2
COLO 205 = assay: Growth inhibition of human COLO205 cells after 48 hrs by sulforhodamine B assay; settings: COLO 205, 48 h; outline: as §2
SF-268 [5] = assay: Growth inhibition of human SF268 cells after 48 hrs by sulforhodamine B assay; settings: SF-268, 48 h; outline: as §2
MCF7 [6] = assay: Growth inhibition of human MCF7 cells after 48 hrs by sulforhodamine B assay; settings: MCF7, 48 h; outline: as §2
SW-620 = assay: Growth inhibition of human SW620 cells after 48 hrs by sulforhodamine B assay; settings: SW-620, 48 h; outline: as §1
SK-MEL-5 = assay: Growth inhibition of human SK-MEL-5 cells after 48 hrs by sulforhodamine B assay; settings: SK-MEL-5, 48 h; outline: as §2
OVCAR-5 = assay: Growth inhibition of human OVCAR5 cells after 48 hrs by sulforhodamine B assay; settings: OVCAR-5, 48 h; outline: as §2
[7] = read-out: pLC50 (the source's name) (converted)

Nc1cc(N)c2nc(-c3ccccc3)c(Oc3ccc(F)cc3)nc2c1
GI50 (SR): 8.13 µM
LC50 (concentration giving 50% net cell death) (SR): > 100 µM
TGI (SR; read-out: pTGI (converted)): > 100 µM
GI50 (NCI-H23): 20.9 µM
LC50 (50% net cell kill concentration) (NCI-H23): 77.6 µM
TGI (NCI-H23; read-out: pTGI (converted)): 39.8 µM
GI50 (SK-MEL-28): 19.5 µM
CC50 (SK-MEL-28; [7]): > 100 µM
TGI (SK-MEL-28; read-out: pTGI (converted)): 46.8 µM
growth at 100 µM (SF-268 [1]): 6%
GI50 (SNB-19): 17.4 µM
LC50 (SNB-19): 66.1 µM
TGI (SNB-19; read-out: pTGI (converted)): 33.9 µM
GI50 (MDA-MB-435): 15.8 µM
CC50 (MDA-MB-435; [7]): 67.6 µM
TGI (MDA-MB-435; read-out: pTGI (converted)): 32.4 µM
GI50 (NCI-H322M): 17 µM
LC50 (NCI-H322M): 81.3 µM
TGI (NCI-H322M; read-out: pTGI (converted)): 37.2 µM
GI50 (DU-145): 0.46 µM
CC50 (DU-145; [7]): > 100 µM
TGI (DU-145; read-out: pTGI (converted)): 87.1 µM
growth at 100 µM (MCF7 [2]): 2%
GI50 (SF-295): 20.4 µM
LC50 (50% net cell kill) (SF-295): 72.4 µM
TGI (SF-295; read-out: pTGI (converted)): 38.9 µM
GI50 [3]: 20 µM
CC50 [3, 7]: > 100 µM
TGI ([3]; read-out: pTGI (converted)): 53.7 µM
GI50 [4]: 12.3 µM
LC50 [4]: > 100 µM
TGI ([4]; read-out: pTGI (converted)): 46.8 µM
GI50 (U-251): 23.4 µM
LC50 (50% net cell kill) (U-251): > 100 µM
TGI (U-251; read-out: pTGI (converted)): 79.4 µM
GI50 (OVCAR-8): 22.4 µM
CC50 (OVCAR-8; [7]): 100 µM
TGI (OVCAR-8; read-out: pTGI (converted)): 47.9 µM
growth at 100 µM (NCI-H460): 0%
GI50 (PC-3): 8.32 µM
CC50 (PC-3; [7]): 83.2 µM
TGI (PC-3; read-out: pTGI (converted)): 27.5 µM
GI50 (SK-MEL-2): 42.7 µM
CC50 (SK-MEL-2; [7]): > 100 µM
TGI (SK-MEL-2; read-out: pTGI (converted)): > 100 µM
GI50 (LOX IMVI): 43.7 µM
LC50 (LOX IMVI): > 100 µM
TGI (LOX IMVI; read-out: pTGI (converted)): > 100 µM
GI50 (IGROV-1): 28.2 µM
CC50 (IGROV-1; [7]): > 100 µM
TGI (IGROV-1; read-out: pTGI (converted)): > 100 µM
GI50 (UACC-257): 23.4 µM
CC50 (UACC-257; [7]): 77.6 µM
TGI (UACC-257; read-out: pTGI (converted)): 42.7 µM
GI50 (RXF 393): 19.1 µM
CC50 (RXF 393; [7]): > 100 µM
TGI (RXF 393; read-out: pTGI (converted)): > 100 µM
GI50 (HCT-116): 14.8 µM
LC50 (concentration causing 50% net cell death) (HCT-116): > 100 µM
TGI (HCT-116; read-out: pTGI (converted)): 81.3 µM
GI50 (A549): 24 µM
LC50 (A549): 89.1 µM
TGI (A549; read-out: pTGI (converted)): 46.8 µM
GI50 (COLO 205): 20 µM
LC50 (50% net cell kill) (COLO 205): 66.1 µM
TGI (COLO 205; read-out: pTGI (converted)): 36.3 µM
GI50 (SF-268 [5]): 13.8 µM
LC50 (SF-268 [5]): > 100 µM
TGI (SF-268 [5]; read-out: pTGI (converted)): 47.9 µM
GI50 (MCF7 [6]): 20.4 µM
CC50 (MCF7 [6]; [7]): > 100 µM
TGI (MCF7 [6]; read-out: pTGI (converted)): > 100 µM
GI50 (SW-620): 19.5 µM
CC50 (SW-620; [7]): > 100 µM
TGI (SW-620; read-out: pTGI (converted)): 50.1 µM
GI50 (SK-MEL-5): 12.3 µM
CC50 (SK-MEL-5; [7]): 83.2 µM
TGI (SK-MEL-5; read-out: pTGI (converted)): 31.6 µM
GI50 (OVCAR-5): 20.4 µM
CC50 (OVCAR-5; [7]): > 100 µM
TGI (OVCAR-5; read-out: pTGI (converted)): 47.9 µM

Source: ChEMBL document CHEMBL1137710, “Synthesis and in vitro antitumor activity of new quinoxaline derivatives” (2009)
